The list is not random: actives were taken first. Their share in the collection is about 0.7%.
Vif imaging – HIV Vif inhibition | HEK293T cells, Vif self-association by quenched fluorescence, imaging, 24 h | inhibition, % at 7.49 µM | 340,000 compounds, 0.35% hits | AID 602346; in the data active = inhibition above about 50%, passing the limit was not always enough; inconclusive = no clear call, values can overlap the other calls; inactive = below about 31%
NPR2 activator – GC-B (human) receptor activation. AID 1920062. activation, % at 10 µM. P20594. HEK293-GC-B cells, CNP EC30, cGMP TR-FRET; 0% at EC30 CNP, 100% saturating CNP. 370,000 compounds, 0.11% hits;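 active = activation at 10 µM reaching about 35% in either raw or pattern-adjusted values, limit read from the data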
Target sequence (P20594 whole entry, looked up): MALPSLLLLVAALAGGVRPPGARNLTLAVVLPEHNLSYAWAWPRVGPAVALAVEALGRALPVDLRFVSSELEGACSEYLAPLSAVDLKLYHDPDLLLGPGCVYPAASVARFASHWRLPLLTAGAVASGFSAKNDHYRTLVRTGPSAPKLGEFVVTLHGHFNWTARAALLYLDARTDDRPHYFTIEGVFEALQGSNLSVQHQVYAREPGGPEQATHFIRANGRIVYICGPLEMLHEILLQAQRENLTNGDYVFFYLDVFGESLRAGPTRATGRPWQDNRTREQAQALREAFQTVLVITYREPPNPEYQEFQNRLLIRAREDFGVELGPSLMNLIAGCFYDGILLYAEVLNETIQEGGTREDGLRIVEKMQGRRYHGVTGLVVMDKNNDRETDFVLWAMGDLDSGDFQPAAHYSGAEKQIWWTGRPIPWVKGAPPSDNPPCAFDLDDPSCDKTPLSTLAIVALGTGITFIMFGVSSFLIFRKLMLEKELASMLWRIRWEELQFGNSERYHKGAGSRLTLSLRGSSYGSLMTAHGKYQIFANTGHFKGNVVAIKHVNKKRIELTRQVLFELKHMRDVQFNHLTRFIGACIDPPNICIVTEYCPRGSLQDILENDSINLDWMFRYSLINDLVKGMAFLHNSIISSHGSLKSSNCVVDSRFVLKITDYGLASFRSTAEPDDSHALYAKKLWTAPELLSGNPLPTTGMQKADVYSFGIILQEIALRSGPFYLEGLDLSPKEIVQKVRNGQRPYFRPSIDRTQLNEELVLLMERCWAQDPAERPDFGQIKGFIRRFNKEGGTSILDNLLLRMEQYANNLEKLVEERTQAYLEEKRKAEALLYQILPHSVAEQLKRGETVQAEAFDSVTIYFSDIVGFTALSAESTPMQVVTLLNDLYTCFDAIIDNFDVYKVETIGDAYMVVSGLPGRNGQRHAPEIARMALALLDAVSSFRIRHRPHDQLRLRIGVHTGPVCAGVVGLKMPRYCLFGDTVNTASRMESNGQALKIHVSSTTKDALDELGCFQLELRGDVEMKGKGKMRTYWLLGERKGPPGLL
N-glyco inh – N-linked glycosylation inhibition; D54 ERlucT glycosylation luciferase reporter, 24 h; percent of 100 nM tunicamycin response; reporter increase, % at 12.5 µM; 360,000 compounds, 0.23% hits; AID 588692;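 active = mean luciferase reporter signal, scaled so untreated is 0 and the glycosylation-blocking control 100, at or above a set limit in every replicate; inconclusive = mean reaches the limit but not every replicate does; inactive = mean below the limit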;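 note: luciferase carries N-glycosylation sites so blocking glycosylation raises the light; 0% = median of neutral control wells and 100% = median of 100 nM tunicamycin wells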
CaV13 FRET inh – Disruptors of the CACNA1D IQ motif to Ca2+-dependent inactivation inhibitor domain association, primary screening, Förster resonance energy transfer in intact living … | HEK cells, CFP/YFP FRET ICDI-IQ, plate reader, 10 min; percent FRET-ratio fall versus neutral wells | inhibition, % at 12.3 µM | 340,000 compounds, 0.098% hits | AID 743397;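 active = mean replicate inhibition of at least 30% and at least 1% of replicates passing that level; inconclusive = only one of the two criteria is met; inactive = neither criterion is met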;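 note: 0% = median of the neutral control wells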
XiGFP reactiv – reactivates the inactive X chromosome in mouse fibroblasts; XiGFP mouse fibroblasts, % GFP-positive cells imaging, 3 d; cells co-treated with 5-aza-dC sensitizer; scaled so ellipticine positive control = 100%; activation, % at 7.58 µM; 360,000 compounds, 0.055% hits; AID 743238;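 active = mean normalized replicate activation at least 10% and every replicate at or above 10%; inconclusive = only one of the two criteria met; inactive = mean below 10% and not all replicates reach 10%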;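 note: 0% = median of on-plate neutral control wells and 100% = ellipticine 6 µM median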
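assay system = SV40-immortalized XiGFP fibroblast cells, line 68-5-11 | buffer or medium = DMEM plus 5-aza-dC sensitizer | doses = single-point pinned compound dosing | times = 3-day compound exposure, then 15 min fixation at room temperature | benchmarks = positive control ellipticine, 6 µM final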
GC-A act – GC-A (human) enzyme activation | HEK293 GC-A cells, cGMP TR-FRET, EC30 ANP; 0% at EC30 ANP, 100% saturating ANP | activation, % at 10 µM | 370,000 compounds, 0.14% hits | AID 1671463; in the data active = activation above about 40%
* = called active by the depositor; ? = inconclusive; nt = no result shown; + = active, no number.

SMILES	Vif imaging	NPR2 activator	N-glyco inh	CaV13 FRET inh	XiGFP reactiv	GC-A act
COC1=Nc2ccccc2N2CCN=C12	-5	-4	1	-5	0	4
CCOC(=O)C1=C(C)N(CCO)C(=O)NC1c1ccccc1 (stereo not drawn)	63*	-8	4	-6	nt	1
Nc1nonc1-c1nc2ccccc2n1CC(=O)NC1CCCC1	50*	10	-1	nt	nt	1
COc1ccc2nc(SCC(=O)Nc3ccc(S(=O)(=O)N4CCCC4)cc3)c(C#N)cc2c1	-13	-6	-2	-11	nt	0
O=C(N[C@H]1CCCCNC1=O)c1cc(COc2ccc(F)cc2F)on1	-24	6	1	-5	0	66*
COc1ccc(OC)c(NC(=O)CSc2nnc(-c3ccco3)o2)c1	4	0	0	-10	0	-1
C[C@@H]1CN([C@@H](C)CO)C(=O)c2cccc(NC(=O)C3CCOCC3)c2O[C@@H]1CN(C)Cc1ccc(C(=O)Nc2ccccc2N)cc1	nt	nt	nt	nt	1	nt
C[C@@H]1CN([C@H](C)CO)C(=O)c2cc(NC(=O)Nc3ccccc3)ccc2O[C@H]1CN(C)C(=O)Nc1ccc2c(c1)OCO2	nt	nt	nt	nt	0	nt
CCCCNC(=O)c1cc2c(=O)n3cccc(C)c3nc2n(CCN2CCOCC2)c1=N	12	-6	7	nt	nt	6
CCNC1=C(Cl)C(=O)c2ccccc2C1=O	4	-5	-7	-6	nt	-3
O=C(COc1ccccc1)Nc1ccc2c(c1)C(=O)N(CC1CCCO1)C2=O (stereo not drawn)	-2	0	0	-6	0	-2
Cc1c(Cl)ccc2sc(NC(=O)C3CC3)nc12	0	-7	-1	-7	0	55*
COc1cc(C(=O)NCCC(c2ccccc2)c2ccccc2)cc(OC)c1OC	3	118*	-1	-3	0	3
Cc1noc(C)c1NC(=O)Nc1ccc2c(c1)C(=O)N([C@H](C)CO)C[C@@H](C)[C@H](CN(C)C(=O)Nc1ccc(F)cc1)OCCCC[C@@H](C)O2	nt	nt	nt	nt	0	nt
CSc1ncccc1C(=O)OCC(=O)NC(C)(C)C	52*	4	1	-7	0	1
Nc1c(C(=O)Nc2ccccc2)sc2nc(N3CCOCC3)c3c(c12)CCCC3	0	11	-6	-9	0	22
COc1ccc2c3c(n(C)c2c1)[C@@H](CO)N(C(=O)Nc1ccc(F)cc1)CC31CN(C(=O)Nc2c(C)noc2C)C1	nt	nt	nt	nt	0	nt
CC(C)NC(=O)N(C)C[C@H]1OCCCC[C@H](C)Oc2ccc(N(C)C)cc2C(=O)N([C@H](C)CO)C[C@@H]1C	nt	nt	nt	nt	0	nt
CC(C)c1ccc(/C=c2\sc3nc(-c4ccncc4)nn3c2=O)cc1	-2	-18	3	-5	nt	41*
COc1ccc(C(=O)c2ccc(N(C)C)cc2)c(OC)c1	-3	3	15	-8	nt	2
CCCNC(=O)Nc1ccc2c(c1)C(=O)N(C)[C@@H]1CC[C@@H](CC(=O)O)O[C@H]1CO2	nt	nt	nt	nt	0	nt
C[C@@H]1CCCCO[C@@H](CN(C)Cc2ccc(C(=O)O)cc2)[C@@H](C)CN([C@@H](C)CO)C(=O)c2cc(NC(=O)c3ccncc3)ccc2O1	nt	nt	nt	nt	0	nt
CCN(CC)S(=O)(=O)c1cccc(C(=O)OCC(=O)Nc2ccc3c(c2)c2ccccc2n3CC)c1	2	1	29*	-15	0	-5
CN1c2ccccc2C(C)(C)[C@]12C=Cc1cc(O)ccc1O2	74*	-8	-1	-5	nt	-2
CCOCCCN(C(=O)CNC(=O)c1ccco1)C(C(=O)NC1CCCC1)c1cccc(OC)c1 (stereo not drawn)	24	3	-1	-3	0	-6
SMILES	Vif imaging	NPR2 activator	N-glyco inh	CaV13 FRET inh	XiGFP reactiv	GC-A act
Cc1nn2c(COc3ccc(NC(=O)c4ccccc4Cl)cc3)nnc2c2ccccc12	99*	8	9	-5	0	1
CC(C)NC(=O)Nc1ccc2c(c1)CC(=O)N([C@H](C)CO)C[C@H](C)[C@@H](CN(C)S(C)(=O)=O)O2	nt	nt	nt	nt	-1	nt
O=C(c1cc(Cl)c(=O)n(Cc2ccccc2)c1)N1CCOCC1	62*	4	1	-4	nt	1
COc1ccc(NC(=O)N(C)C[C@H]2Oc3ccc(NS(=O)(=O)c4ccc(F)cc4)cc3CC(=O)N([C@@H](C)CO)C[C@H]2C)cc1	nt	nt	nt	nt	-1	nt
O=C1CCCN1CCCNc1nc2c(S(=O)(=O)c3ccccc3)nnn2c2ccc(Cl)cc12	-10	48*	5	-7	0	36
CC(C)C#Cc1cnc2c(c1)C(=O)N([C@@H](C)CO)C[C@H](C)[C@@H](CN(C)C(=O)Nc1cccc(F)c1)O2	nt	nt	nt	nt	0	nt
CC[C@]12c3[nH]c4cc(CCC(=O)N(C)C)ccc4c3CCN1C(=O)[C@@H](CC(=O)NC/C=C(\C)CCC=C(C)C)C[C@@H]2C(=O)N1CCN(C(=O)c2ccco2)CC1	6	nt	31*	nt	nt	nt
Cc1cccn2c(=O)c3cc(C(=O)NCc4ccco4)c(=N)n(CCc4ccccc4)c3nc12	2	-2	53*	39*	0	9
CCNC(=O)C[C@@H]1CC[C@H]2[C@H](COc3ccc(NC(=O)C4CCOCC4)cc3C(=O)N2C)O1	nt	nt	nt	nt	0	nt
Cc1ccc(/C=C2/NC(=O)N(Cc3ccccc3F)C2=O)o1	1	42*	2	-18	3	60*
COc1cc(C2c3cc4c(cc3OC(NNC(N)=S)C2C)OCO4)cc(OC)c1OC (stereo not drawn)	56*	-2	11	-5	1	-5
Cc1cc2oc3cc(NCCC4CCCN4C)ccc3c(=O)c2cc1C (stereo not drawn)	-4	-8	-3	77*	0	10
O=C(C[C@H]1C=C[C@@H](NC(=O)CN2CCOCC2)[C@@H](CO)O1)NCCc1ccccc1	nt	nt	nt	nt	0	nt
CN(C)S(=O)(=O)c1ccc2c(c1)/C(=C/c1cc3c([nH]1)CCCC3)C(=O)N2	nt	-11	7	-7	113*	-12
C[C@@H]1CN([C@H](C)CO)C(=O)c2cc(N(C)C)ccc2O[C@@H](C)CCCCO[C@@H]1CN(C)Cc1ccc(C(F)(F)F)cc1	nt	nt	nt	nt	-1	nt
CN(C)CCNC(=O)c1cccc2nc3c(ccc4ccccc43)nc12	-9	-20	56*	-14	0	-37
O=C(CNC(=O)c1ccncc1)N/N=C/c1ccccn1	59*	-4	-3	-2	0	0
C[C@@H]1CN([C@H](C)CO)C(=O)Cc2cc(NS(=O)(=O)c3ccc(Cl)cc3)ccc2O[C@@H]1CN(C)S(C)(=O)=O	nt	nt	nt	nt	0	nt
C[C@H](CO)N1C[C@H](C)[C@@H](CN(C)Cc2ccc(C(=O)Nc3ccccc3N)cc2)Oc2ccc(NC(=O)CCN3CCOCC3)cc2C1=O	nt	nt	nt	nt	-1	nt
CC(=O)c1cccc(Nc2cc(C)nc3c(C)cc(C)cc23)c1	-5	10	67*	-22	0	21
FC(F)(F)c1nnc(-c2ccccc2)nc1Oc1ccc(Cl)cc1Cl	51*	2	2	-2	nt	0
Cc1noc(C)c1S(=O)(=O)Nc1ccc2c(c1)CC(=O)N([C@H](C)CO)C[C@H](C)[C@H](CN(C)S(=O)(=O)c1ccccc1)O2	nt	nt	nt	nt	-1	nt
CN1C(=O)c2cc(NC(=O)C3CCCC3)ccc2OC[C@H]2O[C@@H](CC(=O)NCC3CC3)CC[C@@H]21	nt	nt	nt	nt	0	nt
Cc1cccc([C@@H]2[C@@H]3C(=O)N(Cc4ccccc4)C(=O)[C@@H]3[C@]3(Cc4ccccc4)C(=O)N(c4cccc(Cl)c4)C(=O)N23)c1	-1	-13	41*	-4	0	-21
